Data taken from PMC4437839 (Chemical research in toxicology, 2015).
Entries after “also recorded” stand apart in the source; their conditions may differ.

Assays:
[1] = system: NAT1; conditions: cited from earlier work
[2] = system: NAT2; conditions: cited from earlier work
[3] = molecular target: albumin in human plasma (Homo sapiens, UniProt P02768); conditions: for level of LQQC*[SOPhIP]PF formed, comparison between the three metabolites: albumin in human plasma or commercial human albumin, p=0.231, one-way ANOVA; for LQQC*[SO2PhIP]PFEDHVK levels, N-acetoxy-PhIP versus HONH-PhIP: human plasma, p>0.05, t-test
[4] = system: 2′-Deoxyguanosine (dG); experiment: Trapping reactive N-oxidized electrophiles of PhIP with dG; conditions: 42 nmol, dG 1 mg/mL, pH 8.0, 37 °C, 1 h; total ion counts at MS3 (Fig. 3)
[5] = system: SULT1A1; conditions: cited from earlier work
[6] = system: Hb; conditions: humans, radiolabelled 14C-PhIP; cited from earlier work
[7] = system: albumin; conditions: humans; cited from earlier work
[8] = molecular target: albumin in human hepatocytes culture (Homo sapiens, UniProt P02768); experiment: Albumin PhIP adducts and Cys34SO3H in human hepatocytes; type: cell-based
Summary of the method: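 Primary human hepatocytes (two-step collagenase perfusion) seeded at 3×10^6 viable cells/19.5-cm2 dish in Williams' medium with βME-pre-reduced human albumin (1 g/L) replacing FCS; exposed 24 h to PhIP or 1:1 PhIP:[2H5]-PhIP (50 µM). Medium albumin ethyl acetate-extracted, ethanol-precipitated, kit-isolated, desalted; trypsin/chymotrypsin digested (37 °C, 20 h); C18 SPE; mass-tag data-dependent, then targeted UPLC-ESI/MS2.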

[9] = N-sulfooxy-PhIP modified albumin, unpublished observations

Chain of albumin in human plasma (P02768 25-609): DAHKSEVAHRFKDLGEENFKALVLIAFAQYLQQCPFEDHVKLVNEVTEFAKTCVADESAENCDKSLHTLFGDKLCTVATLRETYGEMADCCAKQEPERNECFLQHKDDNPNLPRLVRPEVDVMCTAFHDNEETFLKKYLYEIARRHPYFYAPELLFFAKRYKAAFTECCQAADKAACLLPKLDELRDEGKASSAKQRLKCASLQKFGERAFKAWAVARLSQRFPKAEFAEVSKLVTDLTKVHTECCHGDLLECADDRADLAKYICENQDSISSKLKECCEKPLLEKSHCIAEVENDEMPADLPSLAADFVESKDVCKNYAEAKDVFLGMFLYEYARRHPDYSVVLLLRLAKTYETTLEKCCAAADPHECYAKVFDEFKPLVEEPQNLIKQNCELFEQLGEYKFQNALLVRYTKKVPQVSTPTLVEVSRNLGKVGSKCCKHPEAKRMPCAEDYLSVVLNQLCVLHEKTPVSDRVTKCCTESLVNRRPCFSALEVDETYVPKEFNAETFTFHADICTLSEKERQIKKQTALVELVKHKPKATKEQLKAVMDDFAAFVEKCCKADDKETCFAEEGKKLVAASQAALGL
Chain of albumin in human hepatocytes culture (P02768 25-609): as above

In the case of Cn1c(NO)nc2ncc(-c3ccccc3)cc21 [HONH-PhIP, 2-hydroxyamino-1-methyl-6-phenylimidazo[4,5-b]pyridine], the “bioactivation by NAT1” value [1] is listed as “poorly bioactivated”, the “bioactivation by NAT2” value [2] is listed as “poorly bioactivated” and the “level of LQQC*[SOPhIP]PF formed, comparison between the three metabolites” value (“level of LQQC*[SOPhIP]PF formed” for short) [3] is listed as “no statistically significant difference”. The “LQQC*[SO2PhIP]PFEDHVK levels, N-acetoxy-PhIP versus HONH-PhIP” value [3] was “no significant difference”, the “relative amount of dG-C8-PhIP formation” value [4] was “lastly” and the “bioactivation by SULT1A1” value [5] was “highly effective”.

For Cn1c(N)nc2ncc(-c3ccccc3)cc21 [PhIP, 2-amino-1-methyl-6-phenylimidazo[4,5-b]pyridine], the “PhIP binding to Hb” value [6] is listed as “very low”, the “binding of PhIP to albumin” value [7] is listed as “up to several percent of the ingested dose” and the “PhIP and 5-HO-PhIP in the proteolytic digests of albumin” value ([8]; PhIP 50 µM, 24 h (Figs. 8A, 8B)) is listed as “detected”. The “Y*[desaminoPhIP]TK (Tyr411) and LQQC*[desaminoPhIP]PF (Cys34) adducts” value ([8]; PhIP 50 µM, tryptic/chymotryptic digest (Fig. 9)) was “both adducts were identified”, the “albumin-PhIP peptide adducts at Cys34 or Trp214” value ([8]; PhIP or PhIP:[2H5]-PhIP 50 µM, 24 h, data-dependent and targeted MS2) was “failed to detect; also recorded: below the limit of detection” and the “LQQC*[SO2PhIP]PFEDHVK after m-CPBA oxidation of albumin” value ([8]; albumin isolated from hepatocytes, targeted MS2) was “failed to detect; also recorded: not detected”.

With Cn1c(NOS(=O)(=O)O)nc2ncc(-c3ccccc3)cc21 [N-sulfooxy-PhIP, N-sulfooxy-2-amino-1-methyl-6-phenylimidazo[4,5-b]pyridine] the “level of W[PhIP] adduct relative to signal of C[SO2PhIP]” value ([3]; 3-enzyme digest, ion counts (Fig. 7)) was “about half”, the “ion counts of H[PhIP], fold lower than counts of W[PhIP]” value [3, 9] was 5 folder and the “ion counts of H[PhIP], fold lower than ion counts of C[SO2PhIP]” value [3, 9] was 10 fold. The “level of LQQC*[SOPhIP]PF formed” value [3] was “no statistically significant difference”, the “level of Trp[PhIP] relative to N-acetoxy-PhIP or HONH-PhIP treated human plasma” value ([3]; pronase E/leucine aminopeptidase/prolidase digest, ion counts (Fig. 7B)) was 3 x and the “relative amount of dG-C8-PhIP formation” value [4] was “lower level”.

In the case of CC(=O)ONc1nc2ncc(-c3ccccc3)cc2n1C [N-acetoxy-PhIP, N-(acetyloxy)-2-amino-1-methyl-6-phenylimidazo[4,5-b]pyridine, reference compound], the “level of LQQC*[SOPhIP]PF formed” value [3] is reported as “no statistically significant difference”, the “LQQC*[SO2PhIP]PFEDHVK levels, N-acetoxy-PhIP versus HONH-PhIP” value [3] is reported as “no significant difference” and the “relative amount of dG-C8-PhIP formation” value [4] is reported as “greatest amount”.
